Measured values: ChEMBL document CHEMBL1828575, “Design, synthesis and antiproliferative activities of biarylolefins based on polyhydroxylated and carbohydrate scaffolds” (Eur J Med Chem, 2011)

Legend:
PC-3 [1] = assay: Cytotoxicity against human PC3 cells at 10^-6 M after 72 hrs by MTS assay; type: functional; conditions: PC-3, 72 h, read-out: GI
In short: (§1)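 Preliminary screen at 10^-5 and 10^-6 M. Cells were grown in RPMI with 10% fetal calf serum plus penicillin, streptomycin and fungizone under 5% CO₂, plated in 96-well plates, and dosed 24 h later from DMSO stocks (1% DMSO final, same in controls). After 72 h, MTS was added for 3 h at 37 °C and absorbance read at 490 nm. Inhibition was calculated as (1 − OD treated/OD control) × 100, in triplicate.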

SF-268 [2] = assay: Cytotoxicity against human SF268 cells at 10^-6 M after 72 hrs by MTS assay; type: functional; conditions: SF-268, 72 h, read-out: GI; in short: as §1
SK-OV-3 [3] = assay: Cytotoxicity against human SKOV3 cells at 10^-6 M after 72 hrs by MTS assay; type: functional; conditions: SK-OV-3, 72 h, read-out: GI; in short: as §1
OVCAR-8 [4] = assay: Cytotoxicity against human OVCAR8 cells at 10^-6 M after 72 hrs by MTS assay; type: functional; conditions: OVCAR-8, 72 h, read-out: GI; in short: as §1
MIA PaCa-2 [5] = assay: Cytotoxicity against human MIAPaCa2 cells at 10^-6 M after 72 hrs by MTS assay; type: functional; conditions: MIA PaCa-2, 72 h, read-out: GI
HL-60 [6] = assay: Cytotoxicity against human HL60 cells at 10^-6 M after 72 hrs by MTS assay; type: functional; conditions: HL-60, 72 h, read-out: GI
In short: (§2)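 Cells grown in RPMI with 10% fetal calf serum, penicillin, streptomycin and fungizone under 5% CO₂. Plated in 96-well plates and dosed 24 h later with compound in DMSO (1% final DMSO; controls got DMSO alone). After 72 h, MTS was added for 3 h at 37 °C and A490 read. Inhibition = (1 − OD treated/OD control) × 100, in triplicate.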

[7] = Cytotoxicity against human HL60R cells at 10^-6 M after 72 hrs by MTS assay; type: functional; conditions: read-out: GI; in short: as §2
K562 [8] = assay: Cytotoxicity against human K562 cells at 10^-6 M after 72 hrs by MTS assay; type: functional; conditions: K562, 72 h, read-out: GI; in short: as §2
HCT-116 [9] = assay: Cytotoxicity against human HCT116 cells at 10^-5 M after 72 hrs by MTS assay; type: functional; conditions: HCT-116, 72 h, read-out: GI; in short: as §2
HT-29 [10] = assay: Cytotoxicity against human HT-29 cells at 10^-5 M after 72 hrs by MTS assay; type: functional; conditions: HT-29, 72 h, read-out: GI; in short: as §2
HCT-15 [11] = assay: Cytotoxicity against human HCT15 cells at 10^-5 M after 72 hrs by MTS assay; type: functional; conditions: HCT-15, 72 h, read-out: GI; in short: as §2
MCF7 [12] = assay: Cytotoxicity against human MCF7 cells at 10^-5 M after 72 hrs by MTS assay; type: functional; conditions: MCF7, 72 h, read-out: GI
[13] = Cytotoxicity against human MDA231 cells at 10^-5 M after 72 hrs by MTS assay; type: functional; conditions: MDA-MB-231, 72 h, read-out: GI; in short: as §1
A549 [14] = assay: Cytotoxicity against human A549 cells at 10^-5 M after 72 hrs by MTS assay; type: functional; conditions: A549, 72 h, read-out: GI; in short: as §2
PC-3 [15] = assay: Cytotoxicity against human PC3 cells at 10^-5 M after 72 hrs by MTS assay; type: functional; conditions: PC-3, 72 h, read-out: GI; in short: as §1
SF-268 [16] = assay: Cytotoxicity against human SF268 cells at 10^-5 M after 72 hrs by MTS assay; type: functional; conditions: SF-268, 72 h, read-out: GI; in short: as §1
SK-OV-3 [17] = assay: Cytotoxicity against human SKOV3 cells at 10^-5 M after 72 hrs by MTS assay; type: functional; conditions: SK-OV-3, 72 h, read-out: GI; in short: as §1
OVCAR-8 [18] = assay: Cytotoxicity against human OVCAR8 cells at 10^-5 M after 72 hrs by MTS assay; type: functional; conditions: OVCAR-8, 72 h, read-out: GI; in short: as §1
MIA PaCa-2 [19] = assay: Cytotoxicity against human MIAPaCa2 cells at 10^-5 M after 72 hrs by MTS assay; type: functional; conditions: MIA PaCa-2, 72 h, read-out: GI
HL-60 [20] = assay: Cytotoxicity against human HL60 cells at 10^-5 M after 72 hrs by MTS assay; type: functional; conditions: HL-60, 72 h, read-out: GI; in short: as §2
[21] = Cytotoxicity against human HL60R cells at 10^-5 M after 72 hrs by MTS assay; type: functional, HL-60; conditions: read-out: GI; in short: as §2
K562 [22] = assay: Cytotoxicity against human K562 cells at 10^-5 M after 72 hrs by MTS assay; type: functional; conditions: K562, 72 h, read-out: GI; in short: as §2
HCT-15 [23] = assay: Antiproliferative activity against human HCT15 cells after 72 hrs by MTS assay; type: functional, cell-based; conditions: HCT-15, 72 h
In short: (§3)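 Cell lines grown in RPMI with 10% fetal calf serum plus penicillin, streptomycin and fungizone under 5% CO2. Compounds in DMSO (1% final; controls got DMSO alone) were added 24 h after plating. After 72 h exposure, MTS was added for 3 h at 37 °C and A490 read. Inhibition = (1 − OD treated/OD control)×100, in triplicate. IC50s came from separate duplicate dose-response experiments.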

[24] = Antiproliferative activity against human MDA231 cells after 72 hrs by MTS assay; type: functional, cell-based; conditions: MDA-MB-231, 72 h; in short: as §3
PC-3 [25] = assay: Antiproliferative activity against human PC3 cells after 72 hrs by MTS assay; type: functional, cell-based; conditions: PC-3, 72 h; in short: as §3
SF-268 [26] = assay: Antiproliferative activity against human SF268 cells after 72 hrs by MTS assay; type: functional, cell-based; conditions: SF-268, 72 h; in short: as §3
SK-OV-3 [27] = assay: Antiproliferative activity against human SKOV3 cells after 72 hrs by MTS assay; type: functional, cell-based; conditions: SK-OV-3, 72 h; in short: as §3
OVCAR-8 [28] = assay: Antiproliferative activity against human OVCAR8 cells after 72 hrs by MTS assay; type: functional, cell-based; conditions: OVCAR-8, 72 h; in short: as §3
HL-60 [29] = assay: Antiproliferative activity against human HL60 cells after 72 hrs by MTS assay; type: functional, cell-based; conditions: HL-60, 72 h; in short: as §3
[30] = Antiproliferative activity against human HL60R cells after 72 hrs by MTS assay; type: functional, cell-based
K562 [31] = assay: Antiproliferative activity against human K562 cells after 72 hrs by MTS assay; type: functional, cell-based; conditions: K562, 72 h; in short: as §3
HCT-116 [32] = assay: Cytotoxicity against human HCT116 cells at 10^-6 M after 72 hrs by MTS assay; type: functional; conditions: HCT-116, 72 h, read-out: GI; in short: as §2
HT-29 [33] = assay: Cytotoxicity against human HT-29 cells at 10^-6 M after 72 hrs by MTS assay; type: functional; conditions: HT-29, 72 h, read-out: GI; in short: as §2
HCT-15 [34] = assay: Cytotoxicity against human HCT15 cells at 10^-6 M after 72 hrs by MTS assay; type: functional; conditions: HCT-15, 72 h, read-out: GI; in short: as §2
MCF7 [35] = assay: Cytotoxicity against human MCF7 cells at 10^-6 M after 72 hrs by MTS assay; type: functional; conditions: MCF7, 72 h, read-out: GI
[36] = Cytotoxicity against human MDA231 cells at 10^-6 M after 72 hrs by MTS assay; type: functional; conditions: MDA-MB-231, 72 h, read-out: GI; in short: as §1
A549 [37] = assay: Cytotoxicity against human A549 cells at 10^-6 M after 72 hrs by MTS assay; type: functional; conditions: A549, 72 h, read-out: GI; in short: as §2

## COc1ccc(/C(=C2\O[C@@H]([C@H](O)CO)[C@H]3OC(C)(C)O[C@@H]23)c2cc(OC)c(OC)c(OC)c2)cc1O
PC-3 [1]
  inhibition of growth at 1 µM: 0%
SF-268 [2]
  inhibition of growth at 1 µM: 16%
SK-OV-3 [3]
  inhibition of growth at 1 µM: 6%
OVCAR-8 [4]
  inhibition of growth at 1 µM: 1%
MIA PaCa-2 [5]
  inhibition of growth at 1 µM: 5%
HL-60 [6]
  inhibition of growth at 1 µM: 10%
[7]
  inhibition of growth at 1 µM: 12%
K562 [8]
  inhibition of growth at 1 µM: 15%
HCT-116 [9]
  inhibition of growth at 10 µM: 58%
HT-29 [10]
  inhibition of growth at 10 µM: 8%
HCT-15 [11]
  inhibition of growth at 10 µM: 82%
MCF7 [12]
  inhibition of growth at 10 µM: 43%
[13]
  inhibition of growth at 10 µM: 69%
A549 [14]
  inhibition of growth at 10 µM: 58%
PC-3 [15]
  inhibition of growth at 10 µM: 77%
SF-268 [16]
  inhibition of growth at 10 µM: 73%
SK-OV-3 [17]
  inhibition of growth at 10 µM: 81%
OVCAR-8 [18]
  inhibition of growth at 10 µM: 95%
MIA PaCa-2 [19]
  inhibition of growth at 10 µM: 58%
HL-60 [20]
  inhibition of growth at 10 µM: 79%
[21]
  inhibition of growth at 10 µM: 95%
K562 [22]
  inhibition of growth at 10 µM: 90%
HCT-15 [23]
  IC50: 630 nM
[24]
  IC50: 610 nM
PC-3 [25]
  IC50: 690 nM
SF-268 [26]
  IC50: 1100 nM
SK-OV-3 [27]
  IC50: 6510 nM
OVCAR-8 [28]
  IC50: 2970 nM
HL-60 [29]
  IC50: 820 nM
[30]
  IC50: 1490 nM
K562 [31]
  IC50: 450 nM
HCT-116 [32]
  inhibition of growth at 1 µM: 1%
HT-29 [33]
  inhibition of growth at 1 µM: 6%
HCT-15 [34]
  inhibition of growth at 1 µM: 11%
MCF7 [35]
  inhibition of growth at 1 µM: 0%
[36]
  inhibition of growth at 1 µM: 0%
A549 [37]
  inhibition of growth at 1 µM: 0%
